The target of assay [1] is T1, human CNGA3 wild-type homomeric channels (Homo sapiens, UniProt Q16281).
T1 sequence (Q16281 1-694): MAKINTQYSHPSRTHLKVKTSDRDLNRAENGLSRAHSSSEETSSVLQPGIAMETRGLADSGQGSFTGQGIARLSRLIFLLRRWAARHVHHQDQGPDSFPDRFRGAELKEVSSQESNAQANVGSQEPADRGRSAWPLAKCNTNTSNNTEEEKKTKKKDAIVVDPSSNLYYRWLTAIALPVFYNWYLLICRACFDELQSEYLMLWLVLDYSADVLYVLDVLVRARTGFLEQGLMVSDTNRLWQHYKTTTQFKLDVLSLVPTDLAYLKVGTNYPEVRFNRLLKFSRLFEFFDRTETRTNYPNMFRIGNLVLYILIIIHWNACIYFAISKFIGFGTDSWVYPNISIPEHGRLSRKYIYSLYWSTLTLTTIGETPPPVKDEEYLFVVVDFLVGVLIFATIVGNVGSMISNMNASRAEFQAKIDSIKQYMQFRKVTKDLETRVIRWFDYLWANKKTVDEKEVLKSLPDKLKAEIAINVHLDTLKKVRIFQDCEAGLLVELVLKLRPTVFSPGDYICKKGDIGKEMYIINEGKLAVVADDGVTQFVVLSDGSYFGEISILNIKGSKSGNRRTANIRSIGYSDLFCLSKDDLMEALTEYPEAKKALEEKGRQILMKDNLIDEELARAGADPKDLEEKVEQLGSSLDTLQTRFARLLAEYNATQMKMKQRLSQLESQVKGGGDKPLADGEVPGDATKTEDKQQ
Nature of the assay: Inside-out patch clamp, homomeric CNGA3 wild type expressed in X. laevis oocytes. Type of assay: biochemical. On the technique in general: In patch-clamp work, channel activity is measured electrically.

A further assay deals with CNG channels. The following applies: ref Fodor et al., 1997; cited from earlier work.
Assay [2] has as its target T2, A3-N7R-A,RR-QQ+B3 channels (Homo sapiens, UniProt Q16281+Q9NQW8, R101A/R103A/R643Q/R646Q/R72A/R75A/R81A/R82A/R86A).
T2 sequence (Q16281 1-694 R72A/R75A/R81A/R82A/R86A/R101A/R103A/R643Q/R646Q): T1 sequence (Q16281 1-694) with R72A, R75A, R81A, R82A, R86A, R101A, R103A, R643Q, R646Q
T2 sequence (Q9NQW8 1-809): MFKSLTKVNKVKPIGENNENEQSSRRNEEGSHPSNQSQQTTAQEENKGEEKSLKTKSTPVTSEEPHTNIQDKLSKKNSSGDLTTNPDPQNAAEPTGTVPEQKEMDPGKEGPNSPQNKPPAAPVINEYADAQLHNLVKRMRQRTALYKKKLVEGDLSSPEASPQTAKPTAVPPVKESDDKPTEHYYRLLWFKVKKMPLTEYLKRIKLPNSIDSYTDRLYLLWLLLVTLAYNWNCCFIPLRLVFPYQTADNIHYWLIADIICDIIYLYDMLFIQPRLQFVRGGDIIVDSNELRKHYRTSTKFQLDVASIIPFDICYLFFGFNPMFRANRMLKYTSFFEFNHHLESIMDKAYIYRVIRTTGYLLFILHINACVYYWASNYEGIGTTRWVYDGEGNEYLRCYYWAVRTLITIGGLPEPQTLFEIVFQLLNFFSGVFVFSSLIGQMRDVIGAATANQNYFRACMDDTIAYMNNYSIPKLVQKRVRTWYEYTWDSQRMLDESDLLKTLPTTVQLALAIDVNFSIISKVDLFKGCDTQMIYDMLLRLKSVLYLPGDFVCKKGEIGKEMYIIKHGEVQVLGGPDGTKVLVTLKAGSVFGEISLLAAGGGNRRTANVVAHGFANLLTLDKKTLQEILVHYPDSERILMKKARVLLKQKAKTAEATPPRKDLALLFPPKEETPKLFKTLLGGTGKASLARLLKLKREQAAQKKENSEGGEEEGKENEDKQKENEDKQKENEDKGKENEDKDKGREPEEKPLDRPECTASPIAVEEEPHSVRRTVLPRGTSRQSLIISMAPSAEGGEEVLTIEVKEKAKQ
Kind of assay: Inside-out patch clamp, A3-N7R-A,RR-QQ+B3. The class given is biochemical. The conditions noted are these: 10 µM PIP2 or 1 µM PIP3. An outline of the steps: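 Subunit cRNAs (~20 ng, B in excess over A) injected into stage IV Xenopus oocytes; inside-out patches 2–7 d later, 20–22°C, symmetric 130 mM NaCl, 0.2 mM EDTA, 3 mM Hepes pH 7.2. Heteromer formation checked by 25 µM l-cis-diltiazem with 1 mM cGMP. diC8 phosphoinositides applied intracellularly in phosphatase-inhibitor cocktail. cGMP dose–response at +80 mV, leak-subtracted, Hill fit before/after for K1/2; mean ± SEM.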

Assay [3] has as its target T3, heteromeric CNGA3+CNGB3 channels (Homo sapiens, UniProt Q16281+Q9NQW8).
T3 sequence (Q16281 1-694): T1 sequence (Q16281 1-694)
T3 sequence (Q9NQW8 1-809): T2 sequence (Q9NQW8 1-809)
Kind of assay: Inside-out patch clamp, heteromeric CNGA3+CNGB3. Type of assay: biochemical.

The target in assay [4] is T4, CNGA3 P99L, A105P (PA-LP) channels (Homo sapiens, UniProt Q16281, A105P/P99L).
T4 sequence (Q16281 1-694 P99L/A105P): T1 sequence (Q16281 1-694) with P99L, A105P
Nature of the assay: Inside-out patch clamp, CNGA3 P99L, A105P. The conditions noted are these: after PIP3 or PIP2 application. Type of assay: biochemical.

In the next assay the target is CNGA1 homomeric channels (Bos taurus, UniProt Q00194). Kind of assay: Inside-out patch clamp, homomeric CNGA1. Type of assay: biochemical, bovine. The following applies: PIP3 or PIP2 application.
CNGA1 homomeric channels, sequence (Q00194 whole entry): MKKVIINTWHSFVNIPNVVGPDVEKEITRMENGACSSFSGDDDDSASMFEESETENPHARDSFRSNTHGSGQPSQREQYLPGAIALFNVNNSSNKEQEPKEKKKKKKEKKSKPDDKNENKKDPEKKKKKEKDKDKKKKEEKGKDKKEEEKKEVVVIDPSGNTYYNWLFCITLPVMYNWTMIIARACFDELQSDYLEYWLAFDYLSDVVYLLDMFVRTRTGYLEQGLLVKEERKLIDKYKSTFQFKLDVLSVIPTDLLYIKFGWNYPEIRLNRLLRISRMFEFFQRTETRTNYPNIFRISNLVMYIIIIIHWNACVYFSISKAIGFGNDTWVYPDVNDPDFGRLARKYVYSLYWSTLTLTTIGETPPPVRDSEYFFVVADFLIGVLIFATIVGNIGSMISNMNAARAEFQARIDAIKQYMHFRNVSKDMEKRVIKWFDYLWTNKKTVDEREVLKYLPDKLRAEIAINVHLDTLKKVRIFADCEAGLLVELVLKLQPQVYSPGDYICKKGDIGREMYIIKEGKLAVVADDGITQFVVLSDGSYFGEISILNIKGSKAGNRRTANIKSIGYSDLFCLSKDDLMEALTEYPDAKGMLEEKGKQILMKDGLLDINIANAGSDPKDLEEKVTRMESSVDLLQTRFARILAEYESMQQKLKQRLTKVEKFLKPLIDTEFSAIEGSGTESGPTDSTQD
The mark [5] stands for this setting: mean, after 1 µM PIP3 or 10 µM PIP2.
Setting [6] is: representative patch, after PIP3 or PIP2.

Residue numbers refer to the chain shown, from its start.

As to `C=C1[C@@H](C)[C@H]2[C@H](Cc3ccccc3)NC(=O)[C@]23[C@H](OC(C)=O)/C=C/[C@@](C)(O)C(=O)[C@@H](C)C/C=C/[C@H]3[C@@H]1O` [cyto D, cytochalasin D], the “effect on cAMP efficacy” value in assay [1] (10 µM cyto D applied to inside-out patches) is “decrease in cAMP efficacy”.
As for `CCCCNc1ccc(C(=O)OCCN(C)C)cc1` [tetracaine], the “greater affinity for closed compared with open channels” value in the assay on CNG channels was ~1,000 fold.
For the compound “phosphatidylinositol (4,5)-biphosphate [PIP2]”, the “regulation of apparent cGMP affinity” value in assay [2] is reported as “insensitive to regulation”. In addition, in assay [1] (1 mM cGMP), the “effect on maximal cGMP current” value is reported as “not significantly altered”. In assay [1] (apparent cAMP affinity after PIP3 or PIP2 application), the “K1/2 cAMP after phosphoinositide” value is given as 1.13 ± 0.04 mM. Further, the “effect on currents elicited by 5 µM cGMP” value in assay [3] (1 µM PIP3 or 10 µM PIP2) is reported as “attenuated the currents”. The “Imax cAMP/cGMP after phosphoinositide” value in assay [3] (after PIP2 or PIP3 application) is on record as 0.27 ± 0.02. In addition, the “Hill coefficient h after phosphoinositide” value in assay [3] (setting [5]) is given as 1.6; in assay [3] (setting [6]) it was 1.6; in assay [4] it was 1.7. Moreover, the “K1/2 cGMP after phosphoinositide” value in assay [3] (setting [5]) stood at 23.4 ± 1.8 µM; in assay [3] (setting [6]) it was 24.5 µM; in assay [4] it was 8.7 ± 0.4 µM. Also, the “Imax cGMP compared with initial values” in assay [3] (saturating cGMP, after 1 µM PIP3 or 10 µM PIP2) was found to be 85.3 ± 3.7%. Also, the “effect on relative cAMP efficacy” value on CNGA1 homomeric channels was “decreased relative cAMP efficacy”.
Regarding poly-lysine, in assay [1] (poly-lysine applied to control patches (no exogenous PIPn)), the “Imax cAMP/cGMP after poly-lysine” value was 0.10 ± 0.01.

The record behind these values is paper PMC3607822 (The Journal of General Physiology, 2013).
